This note sets out measurements from article PMC3658176 (Cancer cell, 2013).

The target of experiment [1] is T1, H2-D^b (Mus musculus, UniProt P01899).
T1 sequence (P01899 25-362): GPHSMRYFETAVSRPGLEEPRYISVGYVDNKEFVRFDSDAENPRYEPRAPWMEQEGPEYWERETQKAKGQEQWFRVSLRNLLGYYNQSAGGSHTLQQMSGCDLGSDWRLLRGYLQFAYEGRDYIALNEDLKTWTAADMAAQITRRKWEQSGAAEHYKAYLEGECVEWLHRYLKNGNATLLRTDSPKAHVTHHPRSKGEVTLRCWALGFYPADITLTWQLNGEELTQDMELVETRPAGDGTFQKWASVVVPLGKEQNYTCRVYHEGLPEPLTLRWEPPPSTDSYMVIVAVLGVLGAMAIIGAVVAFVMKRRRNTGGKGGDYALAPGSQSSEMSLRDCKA
T1 sequence (P01887 21-119 partner): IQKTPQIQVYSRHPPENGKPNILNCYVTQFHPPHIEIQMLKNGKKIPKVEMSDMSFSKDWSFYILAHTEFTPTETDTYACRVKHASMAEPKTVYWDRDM
In words: Cell-free competition MHC peptide binding assay, purified H2-D^b.

Experiment [2] concerns the target T2, H2-K^b (Mus musculus, UniProt P01901).
T2 sequence (P01901 22-369): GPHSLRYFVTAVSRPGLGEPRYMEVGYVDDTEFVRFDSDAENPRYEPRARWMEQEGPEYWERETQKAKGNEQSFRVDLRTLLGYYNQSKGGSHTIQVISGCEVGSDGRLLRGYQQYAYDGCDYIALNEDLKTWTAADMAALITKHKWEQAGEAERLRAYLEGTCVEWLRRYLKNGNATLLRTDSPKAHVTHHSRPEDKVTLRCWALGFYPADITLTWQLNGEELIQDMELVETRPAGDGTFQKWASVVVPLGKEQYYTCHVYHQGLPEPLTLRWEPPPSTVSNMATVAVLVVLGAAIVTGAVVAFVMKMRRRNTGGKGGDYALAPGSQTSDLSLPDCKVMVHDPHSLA
T2 sequence (P01887 21-119 partner): T1 sequence (P01887 21-119 partner)
Briefly: Cell-free competition MHC peptide binding assay, purified H2-K^b.

For experiment [3], the target named is HLA-A*0201 (Homo sapiens, UniProt P04439, D140Y/D185E/D98H/E176V/E277Q/G131W/G231S/I119V/I121R/I166T/I218V/L300P/L318F/N151K/N90K/P208A/P217A/Q86G/Q94H/R138H/R169H/T345S). Briefly: Cell-free competition MHC peptide binding assay, purified HLA-A*0201. The essentials: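 Purified MHC class I molecule incubated with a labelled probe peptide and graded concentrations of unlabelled test peptide. IC50 taken as the inhibitor peptide concentration that displaces half of the probe. Labelled probe concentration was below MHC concentration. Under these conditions, and where IC50 ≥ MHC concentration, IC50 approximates KD.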

pIC50: −log10 of the molar value. Where no end group is shown, it is not given here.

EGPRNQDWL [EGP] had a pIC50 in experiment [1] of 6.34.

In experiment [2], SIYRYYGL [SIY] had a pIC50 of 8.96.

Take KVPRNQDWL [hgp100_25–33]: the pIC50 in experiment [1] was 6.73.

EGSRNQDWL [mgp100_25–33] gave a pIC50 in experiment [1] of 4.64.

Compound FMDGTMSQV [Tyr369–377] had a pIC50 in experiment [3] of 8.38.

Compound `CC[C@H](C)[C@H](NC(=O)[C@@H](NC(=O)[C@@H](N)CO)[C@@H](C)CC)C(=O)N[C@@H](CC(N)=O)C(=O)N[C@@H](Cc1ccccc1)C(=O)N[C@@H](CCC(=O)O)C(=O)N[C@@H](CCCCN)C(=O)N[C@@H](CC(C)C)C(=O)O` [OVA257–264] gave a pIC50 in experiment [2] of 9.05.

By pIC50 is commonly meant the negative decadic logarithm of the IC50, by convention in mol/L. A higher pIC50 goes with a low IC50.
